The list is not random: actives were taken first. Their share in the collection is about 1.6%.
DNMT1 inh: DNMT1 (human) enzyme inhibition. DNMT1 molecular beacon, Hinp1I cleavage, fluorescence. P26358. 360,000 tested, 0.83% active. AID 588458. inhibition (reported as % activation of signal), % at 10 µM; in the data active = inhibition above about 50%
STEP inh: inhibitors of human striatal-enriched phosphatase STEP; recombinant STEP, OMFP fluorogenic substrate, fluorescence; inhibition, % at 20 µM; AID 588621; 360,000 tested, 0.25% active;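 active = inhibition at 20 µM, scaled per plate between control wells, above about 37%, limit read from the data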
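Test system: STEP tyrosine phosphatase / Reagent: OMFP at 25 µM / Doses: 20 µM, 1% DMSO / Read-out: percent inhibition scaled to no-enzyme and uninhibited-enzyme controls, plate-pattern corrected / Detection: FITC-channel fluorescence of OMFP product / Medium: Bis-Tris buffer pH 6.0, 2.5 mM DTT, 0.005% Tween 20 / Schedule: 20 min at room temperature, dark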
SUMO1 PPI mod: SUMO1-SIM interaction modulation. P63165. SUMO1 binding to a labelled peptide, TR-FRET, 1 h. inhibition, % at 20 µM. 360,000 tested, 0.33% active. AID 602429; in the data active = inhibition above about 37%
Target sequence (P63165 whole entry, looked up): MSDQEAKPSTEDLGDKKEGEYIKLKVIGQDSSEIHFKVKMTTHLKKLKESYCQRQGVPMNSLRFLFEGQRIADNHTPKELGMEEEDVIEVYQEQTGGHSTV
Scp-1 inhibitor: Scp-1 (human) phosphatase inhibition. Q9GZU7. AID 493091. 340,000 tested, 0.88% active. Recombinant Scp1, phosphopeptide, malachite green phosphate absorbance. inhibition, % at 20 µM;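 active = inhibition above about 50% at 20 µM, limit read from the data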
Target sequence (Q9GZU7 76-261 limits assumed): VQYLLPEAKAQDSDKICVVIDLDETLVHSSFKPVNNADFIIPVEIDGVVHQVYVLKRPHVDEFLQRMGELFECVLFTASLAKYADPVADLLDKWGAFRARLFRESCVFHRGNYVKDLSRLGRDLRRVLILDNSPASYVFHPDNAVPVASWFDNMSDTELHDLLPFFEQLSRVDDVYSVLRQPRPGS
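Material – SCP-1 phosphatase catalytic domain, residues 76-261 · Buffer or medium – Acidic Tris acetate buffer with magnesium and detergent · Also added – Phospho 17-mer peptide substrate · Compound – single 20 µM dose, 1% DMSO · Times – 45 min room-temperature reaction, 5 min colour, 30 min stabiliser · Technique – Phosphate-binding colour reagent, absorbance read at 630 nm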
LMPTP inh: blocks human LMPTP phosphatase; P24666; recombinant LMPTP-A, OMFP fluorogenic substrate, fluorescence intensity; inhibition, % at 20 µM; 360,000 tested, 0.22% active;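 active = compounds that cut the enzyme signal by at least half of the control window in the single-dose screen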
Target sequence (P24666 whole entry, looked up): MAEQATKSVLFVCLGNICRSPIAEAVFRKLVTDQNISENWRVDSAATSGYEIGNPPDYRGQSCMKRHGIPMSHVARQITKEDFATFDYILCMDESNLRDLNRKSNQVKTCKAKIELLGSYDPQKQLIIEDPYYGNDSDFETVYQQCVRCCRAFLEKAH
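Test system – LMPTP-A enzyme · Amount – LMPTP-A at 0.625 nM final in the reaction · Buffer or medium – Bis-Tris pH 6.0, DTT, detergent · Reagent – OMFP 400 µM · Doses – single 20 µM dose · Schedule – reaction 50 min, room temperature, dark · Detection – fluorescence intensity of OMFP turnover product · Evaluation – percent inhibition versus substrate-only and uninhibited controls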
F508del corr: correctors of CFTR F508del function in bronchial epithelial cells; CFBE cells, YFP halide quenching; stimulated with forskolin plus potentiator P3; % fluorescence drop versus neutral controls; activity (quench increase), % at 7.58 µM; 350,000 tested, 0.36% active; AID 720511;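 active = mean added fluorescence quench of at least 8% versus neutral control, with both replicates also reaching 8%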;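 also: cells transiently co-express mutant CFTR-F508del with the halide-sensitive YFP; corrector assay measuring rescue of mutant channel to the surface after 24 h compound exposure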
Scp-1 conf: Scp-1 (human) inhibition, single-dose confirmed; shares compounds with Scp-1 inhibitor; recombinant SCP-1 catalytic domain, phosphate release, malachite green absorbance; inhibition, % at 20 µM; 2,500 tested, 61% active
Scp-1 MG ctr: interferes with malachite green readout, flagging false Scp-1 hits; shares compounds with Scp-1 inhibitor; Colorimetric interference counterscreen, malachite green absorbance 630 nm; apparent inhibition (interference), % at 20 µM; 2,500 tested, under 10 active; AID 540313;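 also: compounds added after enzyme reaction finished so only phosphate colour detection is probed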
Scp-1 Tm shift: binds human Scp-1, shifting its melting temperature | 1,500 tested, 25% active | thermal shift relative to vanadate control, % at 40 µM | shares compounds with Scp-1 inhibitor | Recombinant SCP1, Sypro Orange thermal shift Tm;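 active = substances whose mean melting-temperature shift, as a percentage of the reference inhibitor's shift, reaches about 5.3%, limit read from the data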
Numbers stand for hits; i = inactive; nt = no result shown.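 The calls were made as follows, unless noted: active = inhibition of at least 30% at 20 µM; inactive = the rest.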

SMILES	DNMT1 inh	STEP inh	SUMO1 PPI mod	Scp-1 inhibitor	LMPTP inh	F508del corr	Scp-1 conf	Scp-1 MG ctr	others
Nc1ccc(S(=O)(=O)NCC(=O)OC2CCOC2=O)cc1[N+](=O)[O-] (stereo unspecified)	i	i	i	55	i	i	i	i
CCOC(=O)c1c(C)[nH]c(C)c1C(=O)COC(=O)/C=C/c1ccccc1[N+](=O)[O-]	i	i	i	i	i	i	nt	nt
COc1ccc2c3c([nH]c2c1)[C@@H](CO)N(C(=O)Cc1ccccc1)CC31CN(C(=O)Nc2ccccc2F)C1	nt	nt	nt	nt	nt	i	nt	nt
O=C(NCc1ccco1)c1cccc2c1C(=O)c1ccc(/C=C/c3ccccc3)cc1S2(=O)=O	i	i	i	75	i	i	nt	nt
CC[n+]1ccc(C[n+]2ccccc2)c2ccccc21	i	i	i	96.9	i	nt	86.2	i	Scp-1 Tm shift=i
COc1ccc2cc(C(=O)NCc3ccco3)c(=Nc3ccc(C(=O)O)cc3)oc2c1	i	i	i	62.8	i	nt	34.3	i	Scp-1 Tm shift=i
O=C(O)c1cc(S(=O)(=O)N2CCN(S(=O)(=O)c3ccc4ccccc4c3)CC2)ccc1Br	i	i	i	59.0	i	i	62.6	i	Scp-1 Tm shift=8.7
C/C(=N\NC(=O)c1cc(Br)ccc1O)c1cccc(NC(=O)c2ccccc2F)c1	i	i	i	86	i	i	79	i	Scp-1 Tm shift=5.8
COc1ccc(NC(=O)N(C)C[C@H]2Oc3cc(C#CCC(C)C)ccc3S(=O)(=O)N([C@H](C)CO)C[C@H]2C)cc1	nt	nt	nt	nt	nt	i	nt	nt
CC(C)NC(=O)N(C)C[C@H]1Oc2ccc(NC(=O)CCN3CCOCC3)cc2CC(=O)N([C@@H](C)CO)C[C@H]1C	nt	nt	nt	nt	nt	i	nt	nt
C[C@H](CO)N1C[C@H](C)[C@@H](CN(C)Cc2ccccc2)Oc2cc(/C=C/c3ccccc3)ccc2S1(=O)=O	nt	nt	nt	nt	nt	i	nt	nt
CCc1noc(C)c1C(=O)N1CCN(c2cccc(C)c2C)CC1	i	i	i	i	i	i	nt	nt
CC(=O)N1[C@H](CO)[C@H](c2ccccc2)C12CN(S(=O)(=O)c1ccccc1)C2	nt	nt	nt	nt	nt	i	nt	nt
Cc1ccc(SCc2ccc(C(=O)Nc3nccs3)o2)cc1	i	i	i	i	i	i	nt	nt
COc1cc2sc3ccc(-c4ccc(N(C)C)nc4)cc3c(=O)c2cc1OC	nt	nt	nt	i	nt	i	nt	nt
COc1cccc(NC(=O)N2C[C@H](O)COC[C@@H]3O[C@@H](CC(=O)NC4CCCC4)CC[C@H]32)c1	nt	nt	nt	nt	nt	i	nt	nt
COCC(=O)N1CCC2(CC1)CN(C(=O)CN1CCOCC1)[C@@H](CO)c1c2c2ccc(OC)cc2n1C	nt	nt	nt	nt	nt	i	nt	nt
COc1ccccc1NC(=O)N[C@@H]1CC[C@H](CC(=O)N[C@H](C)c2ccccc2)O[C@@H]1CO	nt	nt	nt	nt	nt	i	nt	nt
C[C@H](CO)N1C[C@H](C)[C@@H](CN(C)S(=O)(=O)c2ccc(F)cc2)Oc2c(NC(=O)C3CC3)cccc2C1=O	nt	nt	nt	nt	nt	i	nt	nt
O=C(Nc1cccc(NC(=O)C2CCCO2)c1)C1CCCO1 (stereo unspecified)	i	i	i	56.1	i	i	i	i
CC(C)(C)C(=O)O/N=C(\N)COc1cccc(Cl)c1	i	i	i	79.2	i	i	i	i
C[C@H](CO)N1C[C@H](C)[C@@H](CN(C)Cc2ccc(C(=O)O)cc2)Oc2c(NS(=O)(=O)c3cccs3)cccc2C1=O	i	i	i	50	i	i	i	i
CCOC(=O)c1ccc(NC(=O)CSc2nnc(-c3cccs3)n2C)cc1	i	i	i	105	i	nt	i	i
NS(=O)(=O)c1ccc(CCNC(=O)Cc2ccc(S(=O)(=O)N3CCCC3)s2)cc1	i	i	i	75.7	i	i	74.0	i	Scp-1 Tm shift=i
Cc1ccc(S(=O)(=O)Nc2ccc3c(c2)C(=O)N([C@H](C)CO)C[C@@H](C)[C@H](CN(C)Cc2ccccc2)OCCCC[C@@H](C)O3)cc1	nt	nt	nt	nt	nt	i	nt	nt
COC(=O)C1=C(C)N(Cc2ccccc2)C(=NCCc2cccnc2)N[C@H]1c1ccccc1	i	i	i	i	i	nt	nt	nt

Assay outcomes deposited in PubChem BioAssay by several laboratories.
